Measurements taken from ChEMBL document CHEMBL5029174, “Discovery of structurally distinct tricyclic M4 positive allosteric modulator (PAM) chemotypes - Part 2” (Bioorg Med Chem Lett, 2021).

What was measured:
[1] = biological target: T1, Muscarinic acetylcholine receptor M4 (Homo sapiens, UniProt P08173); assay: Positive allosteric modulation of human muscarinic acetylcholine M4/Gqi5 receptor expressed in CHO cells in presence of acetylcholine at EC20 concentration by calcium mobilization assay; type: functional, cell-based
T1 sequence (P08173 whole entry): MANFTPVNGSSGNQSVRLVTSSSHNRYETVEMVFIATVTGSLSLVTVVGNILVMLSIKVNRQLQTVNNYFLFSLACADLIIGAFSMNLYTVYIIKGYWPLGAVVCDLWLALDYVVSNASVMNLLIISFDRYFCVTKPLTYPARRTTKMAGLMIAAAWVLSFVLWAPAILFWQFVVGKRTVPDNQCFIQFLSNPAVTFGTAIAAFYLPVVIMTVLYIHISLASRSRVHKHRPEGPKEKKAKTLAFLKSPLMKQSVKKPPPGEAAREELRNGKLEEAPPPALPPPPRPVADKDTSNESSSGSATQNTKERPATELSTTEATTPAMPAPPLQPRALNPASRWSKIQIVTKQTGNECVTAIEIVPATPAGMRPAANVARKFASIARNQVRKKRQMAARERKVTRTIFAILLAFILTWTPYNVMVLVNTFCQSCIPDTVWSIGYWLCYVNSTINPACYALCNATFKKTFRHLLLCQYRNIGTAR

[2] = biological target: T2, Muscarinic acetylcholine receptor M4 (Homo sapiens) (UniProt P08173); assay: Positive allosteric modulation of human muscarinic acetylcholine M4/Gqi5 receptor expressed in CHO cells in presence of acetylcholine at EC20 concentration by calcium mobilization assay relative to control; type: functional, cell-based
T2 sequence (whole entry): T1 sequence (P08173 whole entry)
Method in brief: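 CHO cells stably expressing human M4 with a chimeric Gq protein were tested by calcium mobilization in the presence of an EC20 fixed concentration of acetylcholine. EC50 values come from concentration-response curves. Efficacy is given as % of the maximal acetylcholine response. Each value is n = 1 independent experiment run in triplicate.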

[3] = Brain to plasma partition coefficient, Kp of the compound in Sprague-Dawley rat at 0.2 mg/kg, iv measured at […]; type: ADME, organism-based; settings: time 0.25 hrs
[4] = Intrinsic clearance in human liver microsomes; settings: read-out: CLH
[5] = Intrinsic clearance in rat liver microsomes; settings: read-out: CLH
[6] = filed as positive allosteric modulator

## Cc1cc(C)c2c(n1)sc1c(NCc3ccc4c(c3)COC4)ncnc12
[1]; read-out: EC50
  EC50: 1140 nM
[2]; [6]
  %max: 41%

## Cc1cc(C)c2c(n1)sc1c(C3CC3)ncnc12
[2]; [6]
  %max: 62%

## Cc1cc(C)c2c(n1)oc1c(N3CCCC3)ncnc12
[1]; cho
  EC50: Not Active

## Cc1cc(C)c2c(n1)sc1c(C3CCOCC3)ncnc12
[1]; read-out: EC50
  EC50: 152 nM
[2]; [6]
  %max: 99%

## Cc1cc(C)c2c(n1)sc1c(N3CC(F)(F)C3)ncnc12
[2]; [6]
  %max: 69%

## Cc1cc(C)c2c(n1)sc1c(NCc3ccc(OC(F)(F)F)cc3)ncnc12
[1]; cho
  EC50: Not Active

## COc1ccc(C2CC2Nc2ncnc3c2sc2nc(C)cc(C)c23)cc1 (stereo not given)
[2]; [6]
  %max: 61%

## Cc1cc(C)c2c(n1)sc1c(NC3CC(c4ccncc4)C3)ncnc12 (stereo not given)
[1]; read-out: EC50
  EC50: 341 nM
[2]; [6]
  %max: 67%

## Cc1cc(C)c2c(n1)sc1c(NCc3ccc4sccc4c3)ncnc12
[1]; cho
  EC50: Not Active

## Cc1cc(C)c2c(n1)sc1c(NCc3ccc(CN4CCOCC4)cc3)ncnc12
[1]; read-out: EC50
  EC50: 1110 nM
[2]; [6]
  %max: 47%

## Cc1cc(C)c2c(n1)sc1c(OCc3ccc(C(C)(C)O)cc3)ncnc12
[1]; read-out: EC50
  EC50: 8740 nM
[2]; [6]
  %max: 40%

## Cc1cc(C)c2c(n1)sc1c(N3CCCC3)ncnc12
[2]; [6]
  %max: 67%
[3]
  Kp: 5.36
[4]
  predicted hepatic clearance: 18 mL/min/kg
[5]
  predicted hepatic clearance: 68 mL/min/kg

## Cc1cc(C)c2c(n1)oc1c(NCc3ccc(C(C)(C)O)cc3)ncnc12
[1]; cho
  EC50: Not Active

## Cc1cc(C)c2c(n1)oc1c(NC3CCC3)ncnc12
[2]; [6]
  %max: 44%

## Cc1cc(C)c2c(n1)sc1c(NC3CCCC3)nccc12
[2]; [6]
  %max: 71%

## Cc1ccc(CNc2ncnc3c2sc2nc(C)cc(C)c23)c(F)c1
[1]; cho
  EC50: Not Active

## Cc1cc(C)c2c(n1)sc1c(C3CCN(C(=O)C4CC4)CC3)ncnc12
[2]; [6]
  %max: 62%

## Cc1cc(C)c2c(n1)sc1c(NC3CN(c4ncc(C(F)(F)F)cn4)C3)nccc12
[2]; [6]
  %max: 80%

## COc1ccc(CNc2nccc3c2sc2nc(C)cc(C)c23)cc1F
[2]; [6]
  %max: 90%

## Cc1cc(C)c2c(n1)sc1c(NC3CN(c4ncc(C(F)(F)F)cn4)C3)ncnc12
[2]; [6]
  %max: 52%

## Cc1cc(C)c2c(n1)sc1c(N3CC4CC4C3)ncnc12 (stereo not given)
[2]; [6]
  %max: 75%

## Cc1cc(C)c2c(n1)sc1c(C3CCN(CC4CC4)CC3)ncnc12
[1]; cho
  EC50: Not Active

## Cc1cc(C)c2c(n1)sc1c(-c3nccs3)ncnc12
[2]; [6]
  %max: 62%

## Cc1cc(C)c2c(n1)sc1c(NCc3ccc(-n4ccnc4)nc3)ncnc12
[1]; read-out: EC50
  EC50: 1560 nM
[2]
  %max: 34%

## Cc1cc(C)c2c(n1)oc1c(NC3CN(c4ncc(C(F)(F)F)cn4)C3)ncnc12
[1]; cho
  EC50: Not Active

## Cc1cc(C)c2c(n1)sc1c(N3CCCC3)nccc12
[2]; [6]
  %max: 98%
[3]
  Kp: 37.1
[4]
  predicted hepatic clearance: 19 mL/min/kg
[5]
  predicted hepatic clearance: 68 mL/min/kg

## Cc1cc(C)c2c(n1)oc1c(NC3CC3)ncnc12
[2]; [6]
  %max: 64%

## COc1ccc(CNc2ncnc3c2oc2nc(C)cc(C)c23)cc1F
[1]; cho
  EC50: Not Active

## Cc1cc(C)c2c(n1)sc1c(C3CCN(c4cncc(F)c4)CC3)ncnc12
[1]; cho
  EC50: Not Active

## Cc1cc(C)c2c(n1)sc1c(N(C)C)nccc12
[2]; [6]
  %max: 82%

## Cc1cc(C)c2c(n1)sc1c(C3CCCCC3)ncnc12
[2]; [6]
  %max: 71%

## Cc1cc(C)c2c(n1)sc1c(NCc3cnc(C)nc3)ncnc12
[2]; [6]
  %max: 54%

## Cc1cc(C)c2c(n1)sc1c(NC3CCC3)nccc12
[2]; [6]
  %max: 90%
[3]
  Kp: 10.4
[4]
  predicted hepatic clearance: 20 mL/min/kg
[5]
  predicted hepatic clearance: 69 mL/min/kg

## Cc1cc(C)c2c(n1)sc1c(NC3CCC3)ncnc12
[2]; [6]
  %max: 76%

## Cc1cc(C)c2c(n1)sc1c(N3CC4(COC4)C3)ncnc12
[2]; [6]
  %max: 84%
[3]
  Kp: 4.47
[4]
  predicted hepatic clearance: 18 mL/min/kg
[5]
  predicted hepatic clearance: 63 mL/min/kg

## Cc1cc(C)c2c(n1)sc1c(NCc3ccc(C(F)(F)F)cn3)ncnc12
[1]; cho
  EC50: Not Active

## Cc1cc(C)c2c(n1)sc1c(NCc3ccc4c(n3)CCC4)ncnc12
[1]; read-out: EC50
  EC50: 2560 nM
[2]
  %max: 30%

## Cc1cc(C)c2c(n1)sc1c(N3CCC3)ncnc12
[2]; [6]
  %max: 59%
[3]
  Kp: 6.49
[4]
  predicted hepatic clearance: 20 mL/min/kg
[5]
  predicted hepatic clearance: 64 mL/min/kg

## Cc1cc(C)c2c(n1)sc1c(NCc3ccc(C(C)(C)O)cc3F)ncnc12
[1]; read-out: EC50
  EC50: 2320 nM
[2]; [6]
  %max: 74%

## Cc1cc(C)c2c(n1)sc1c(NCc3ccc(C(C)(C)O)cc3)nccc12
[2]; [6]
  %max: 101%
[3]
  Kp: 2.27
[4]
  predicted hepatic clearance: 15 mL/min/kg
[5]
  predicted hepatic clearance: 58 mL/min/kg

## Cc1cc(C)c2c(n1)sc1c(NCc3ccc(F)c(Cl)c3)ncnc12
[1]; cho
  EC50: Not Active

## Cc1cc(C)c2c(n1)sc1c(C)ncnc12
[2]; [6]
  %max: 58%

## Cc1cc(C)c2c(n1)sc1c(NCc3ccc(OC(F)F)cc3)ncnc12
[1]; read-out: EC50
  EC50: 4010 nM
[2]; [6]
  %max: 45%

## Cc1cc(C)c2c(n1)oc1c(NC3CN(c4cc(Cl)ncc4Cl)C3)ncnc12
[2]; [6]
  %max: 49%

## Cc1cc(C)c2c(n1)sc1c(NCc3ncc(F)cn3)ncnc12
[1]; read-out: EC50
  EC50: > 10000 nM
[2]
  %max: 30%

## Cc1cc(C)c2c(n1)sc1c(C3CCNCC3)ncnc12
[2]; [6]
  %max: 44%

## Cc1cc(C)c2c(n1)sc1c(C3CCN(C(=O)C4(C)CC4)CC3)ncnc12
[1]; read-out: EC50
  EC50: 234 nM
[2]; [6]
  %max: 72%
[3]
  Kp: 0.54
[4]
  predicted hepatic clearance: 11 mL/min/kg
[5]
  predicted hepatic clearance: 59 mL/min/kg

## COCC1CN(c2ncnc3c2sc2nc(C)cc(C)c23)C1
[2]; [6]
  %max: 50%

## Cc1cc(C)c2c(n1)sc1c(NCc3ccc(S(C)(=O)=O)cc3)ncnc12
[2]; [6]
  %max: 42%
[3]
  Kp: 0.45
[4]
  predicted hepatic clearance: 12 mL/min/kg
[5]
  predicted hepatic clearance: 50 mL/min/kg

## Cc1cc(C)c2c(n1)sc1c(NCc3ccc(C(C)(C)O)cc3)ncnc12
[2]; [6]
  %max: 76%
